# Test results published in ChEMBL document CHEMBL4152269, “New N-phenylpyrrolamide DNA gyrase B inhibitors: Optimization of efficacy and antibacterial activity” (Eur J Med Chem, 2018).
# Calls of active or inactive are those of the source. No cut-off for these calls is given here.
# Legend:
# Escherichia coli [1] = test: microbe, parasite or virus in culture; settings: ATCC 25922, 18 h
# [2] = Inhibition of Escherichia coli topoisomerase-4
# Staphylococcus aureus [3] = test: Antibacterial activity against Staphylococcus aureus; format: functional
# Escherichia coli [4] = test: Inhibition of Escherichia coli C-terminal His6-tagged topoisomerase-4 expressed in Escherichia coli BL21(DE3) assessed as residual activity at 1 uM preincubated for 10 mins followed by ATP addition measured after 30 mins by purine nucleoside phosphorylase enzyme coupled spectrophotometric method relative to control
# Enterococcus faecalis [5] = test: Growth inhibition of Enterococcus faecalis ATCC 29212 at 50 uM after 24 hrs by broth microdilution method relative to control; format: functional; settings: ATCC 29212, 24 h, read-out: GI
# Escherichia coli [6] = test: Growth inhibition of lpxC deficient Escherichia coli JD17464 at 50 uM after 24 hrs by broth microdilution method relative to control; format: functional; settings: JD17464, 24 h, read-out: GI
# Escherichia coli [7] = test: Growth inhibition of tolC deficient Escherichia coli JW5503 at 50 uM after 24 hrs by broth microdilution method relative to control; format: functional; settings: JW5503, 24 h, read-out: GI
# Staphylococcus aureus [8] = test: Inhibition of Staphylococcus aureus topoisomerase-4 assessed as residual activity at 1 uM preincubated for 10 mins followed by ATP addition measured after 30 mins by purine nucleoside phosphorylase enzyme coupled spectrophotometric method relative to control
# Staphylococcus aureus [9] = test: Growth inhibition of Staphylococcus aureus ATCC 25923 at 50 uM after 24 hrs by broth microdilution method relative to control; format: functional; settings: ATCC 25923, 24 h, read-out: GI
# Escherichia coli [10] = test: Growth inhibition of Escherichia coli ATCC 25922 at 50 uM after 24 hrs by broth microdilution method relative to control; format: functional; settings: ATCC 25922, 24 h, read-out: GI
# Pseudomonas aeruginosa = test: Growth inhibition of Pseudomonas aeruginosa ATCC 27853 at 50 uM after 24 hrs by broth microdilution method relative to control; format: functional; settings: ATCC 27853, 24 h, read-out: GI
# DNA gyrase subunit B [11] = biological target: DNA gyrase subunit B (Staphylococcus aureus, UniProt P0A0K8); test: Inhibition of Staphylococcus aureus DNA gyrase B preincubated for 10 mins followed by ATP addition measured after 30 mins by purine nucleoside phosphorylase enzyme coupled spectrophotometric method
# DNA gyrase subunit B [12] = biological target: DNA gyrase subunit B (Escherichia coli, UniProt P0AES6); test: Inhibition of Escherichia coli DNA gyrase by supercoiling assay
# Enterococcus faecalis [13] = test: Antibacterial activity against Enterococcus faecalis; format: functional, organism-based
# [14] = Inhibition of Escherichia coli C-terminal His6-tagged topoisomerase-4 expressed in Escherichia coli BL21(DE3) preincubated for 10 mins followed by ATP addition measured after 30 mins by purine nucleoside phosphorylase enzyme coupled spectrophotometric method
# Escherichia coli [15] = test: Antibacterial activity against Escherichia coli MG1655 up to 50 uM after 18 hrs by broth microdilution method; format: functional, organism-based; settings: K-12 substr. MG1655
# Method in brief: (§1)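 Broth microdilution per EUCAST/ISO 20776-1:2006: 12-step serial dilutions of compound in cation-adjusted Mueller-Hinton II broth, about 5 × 10^4 bacteria per well, 37 °C with shaking at 300 rpm, OD600 read after 18 h. MIC is the lowest concentration with background-normalized OD600 below 0.05, i.e. no visible growth; 3 replicates. Top concentration 50 μM.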
# Escherichia coli [16] = test: Antibacterial activity against dapF deficient Escherichia coli BW25113 up to 50 uM after 18 hrs by broth microdilution method; format: functional, organism-based
# Method in brief: as §1
# Escherichia coli [17] = test: Antibacterial activity against Escherichia coli BW25113 up to 20 uM after 18 hrs in presence of efflux pump inhibitor PAbetaN by broth microdilution method; format: functional, organism-based
# Escherichia coli [18] = test: Antibacterial activity against Escherichia coli MG1655 harboring NOG R136C mutant up to 50 uM after 18 hrs in presence of efflux pump inhibitor PAbetaN by broth microdilution method; format: functional, organism-based; settings: K-12 substr. MG1655
# Escherichia coli [19] = test: Antibacterial activity against dapF deficient Escherichia coli BW25113 up to 20 uM after 18 hrs in presence of efflux pump inhibitor PAbetaN by broth microdilution method; format: functional, organism-based
# Method in brief: (§2)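 Same EUCAST broth microdilution in cation-adjusted Mueller-Hinton II broth, 12-step compound dilutions, about 5 × 10^4 bacteria per well, 37 °C, 300 rpm, OD600 at 18 h. Parental and mutant strains were co-treated with the efflux pump inhibitor PAβN. MIC taken as normalized OD600 below 0.05; 3 replicates.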
# Enterococcus faecalis [20] = test: Antibacterial activity against Enterococcus faecalis ATCC 29212 after 18 hrs by broth microdilution method; format: functional; settings: ATCC 29212, 18 h
# Escherichia coli [21] = test: Antibacterial activity against tolC deficient Escherichia coli BW25113 up to 50 uM after 18 hrs by broth microdilution method; format: functional, organism-based
# Method in brief: as §1
# Escherichia coli [22] = test: Antibacterial activity against surA deficient Escherichia coli BW25113 after 18 hrs in presence of efflux pump inhibitor PAbetaN by broth microdilution method; format: functional; settings: BW25113, 18 h
# Method in brief: (§3)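 Efflux pump inhibitor PAβN was added to EUCAST/ISO 20776-1 broth microdilution using 12-step serial dilutions in cation-adjusted Mueller-Hinton II broth. About 5 × 10^4 bacteria were inoculated per well and incubated at 37 °C, shaken at 300 rpm, for 18 h, then read at OD600. MIC is the lowest concentration with background-normalized OD600 below 0.05, from 3 replicates.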
# Escherichia coli [23] = test: Antibacterial activity against mrcB deficient Escherichia coli BW25113 up to 50 uM after 18 hrs by broth microdilution method; format: functional, organism-based
# Method in brief: as §3, with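 “EUCAST/ISO” for “Efflux pump inhibitor PAβN was added to EUCAST/ISO”, “18 h. Growth was” for “18 h, then”, “read as” for “read at”, “concentration giving” for “concentration with”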
# Escherichia coli [24] = test: Antibacterial activity against Escherichia coli BW25113 up to 50 uM after 18 hrs by broth microdilution method; format: functional, organism-based
# Method in brief: as §1
# Escherichia coli [25] = test: Antibacterial activity against surA deficient Escherichia coli BW25113 up to 50 uM after 18 hrs by broth microdilution method; format: functional, organism-based
# Method in brief: as §1
# Escherichia coli [26] = test: Antibacterial activity against Escherichia coli MG1655 after 18 hrs in presence of efflux pump inhibitor PAbetaN by broth microdilution method; format: functional; settings: K-12 substr. MG1655, 18 h
# Method in brief: as §3
# HUVEC = test: Cytotoxicity against HUVEC assessed as reduction in cell proliferation after 72 hrs by MTS assay; format: cell-based; settings: Homo sapiens
# Method in brief: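 MTS assay in HUVEC grown in Eagle's MEM with 2 mM L-glutamine, penicillin/streptomycin and 10% FBS, at 37 °C under 5% CO2. Cells seeded at 2000 per well, attached for 24 h, then exposed to six compound concentrations (0.5% DMSO final) for 72 h. Reagent added for 3 h before reading A490. IC50 derived against DMSO-treated cells; triplicate wells, two repeats.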
# [27] = Cytotoxicity against human HepG2 cells assessed as cell proliferation at 50 uM after 72 hrs by MTS assay relative to control; format: cell-based; settings: read-out: Activity
# Method in brief: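 MTS assay in HepG2 grown in Eagle's MEM with 2 mM L-glutamine, penicillin/streptomycin and 10% FBS, at 37 °C under 5% CO2. Cells seeded at 2000 per well and attached for 24 h. Compound added at 50 μM (0.5% DMSO final) for 72 h, then reagent for 3 h and A490 read. […] Triplicate wells, two repeats, Welch's t-test.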
# Escherichia coli [28] = test: Antibacterial activity against Escherichia coli ATCC 25922 up to 50 uM after 18 hrs by broth microdilution method; format: functional, organism-based
# Method in brief: as §1
# [29] = Inhibition of Staphylococcus aureus topoisomerase-4 assessed as residual activity preincubated for 10 mins followed by ATP addition measured after 30 mins by purine nucleoside phosphorylase enzyme coupled spectrophotometric method
# Escherichia coli [30] = test: Antibacterial activity against mrcB deficient Escherichia coli BW25113 up to 20 uM after 18 hrs in presence of efflux pump inhibitor PAbetaN by broth microdilution method; format: functional, organism-based
# Method in brief: as §2
# Escherichia coli [31] = test: Antibacterial activity against acrB deficient Escherichia coli BW25113 up to 50 uM after 18 hrs by broth microdilution method; format: functional, organism-based
# Method in brief: as §1
# Staphylococcus aureus [32] = test: Antibacterial activity against Staphylococcus aureus ATCC 29213 after 18 hrs by broth microdilution method; format: functional; settings: ATCC 29213, 18 h
# Method in brief: as §3, with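 “EUCAST/ISO” for “Efflux pump inhibitor PAβN was added to EUCAST/ISO”, “18 h. Growth was” for “18 h, then”, “read as” for “read at”, “concentration giving” for “concentration with”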
# Escherichia coli [33] = test: Antibacterial activity against Escherichia coli ATCC 25922 after 18 hrs in presence of efflux pump inhibitor PAbetaN by broth microdilution method; format: functional; settings: ATCC 25922, 18 h
# Method in brief: as §3
# Staphylococcus aureus [34] = test: Antibacterial activity against methicillin-resistant Staphylococcus aureus ATCC 43300 after 18 hrs by broth microdilution method; format: functional; settings: ATCC 43300, 18 h
# Chain of DNA gyrase subunit B (Staphylococcus aureus, UniProt P0A0K8) (P0A0K8 whole entry): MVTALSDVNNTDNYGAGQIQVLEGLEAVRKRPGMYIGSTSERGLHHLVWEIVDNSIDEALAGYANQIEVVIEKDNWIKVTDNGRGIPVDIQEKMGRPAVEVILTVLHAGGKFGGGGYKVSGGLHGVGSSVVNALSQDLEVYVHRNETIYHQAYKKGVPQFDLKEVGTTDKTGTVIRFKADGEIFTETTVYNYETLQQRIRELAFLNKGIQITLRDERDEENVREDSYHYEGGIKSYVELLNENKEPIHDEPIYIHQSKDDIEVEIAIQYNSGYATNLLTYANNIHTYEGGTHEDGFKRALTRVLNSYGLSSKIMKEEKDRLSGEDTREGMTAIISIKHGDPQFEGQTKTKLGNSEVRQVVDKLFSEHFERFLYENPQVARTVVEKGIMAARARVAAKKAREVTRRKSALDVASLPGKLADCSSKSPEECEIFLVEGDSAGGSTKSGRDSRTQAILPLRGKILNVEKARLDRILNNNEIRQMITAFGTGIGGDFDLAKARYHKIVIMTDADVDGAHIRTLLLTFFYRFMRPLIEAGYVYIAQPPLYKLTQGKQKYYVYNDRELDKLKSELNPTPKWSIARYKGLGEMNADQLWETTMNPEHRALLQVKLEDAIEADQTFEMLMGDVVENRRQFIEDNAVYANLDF
smiles,measurement,setting,value
O=C(O)c1cn(C2CC2)c2cc(N3CCNCC3)c(F)cc2c1=O [CIPROFLOXACIN],MIC90,Escherichia coli [1],0.05 µM
CNc1cc(F)cc2c1[nH]c1nc(Oc3cnc(C)nc3)nc(N3C[C@H]4CCN[C@H]4C3)c12,Ki,[2],< 0.0001 µM
same,MIC,Staphylococcus aureus [3],0.06 µg/mL
CC(C)Oc1cc(C(=O)N[C@@H](C)C(=O)O)ccc1NC(=O)c1cc(Br)c(Br)[nH]1,Activity,Escherichia coli [4],78%
same,inhibition of growth at 50 µM,Enterococcus faecalis [5],70%
same,inhibition of growth at 50 µM,Escherichia coli [6],-15%
same,inhibition of growth at 50 µM,Escherichia coli [7],6%
same,Activity,Staphylococcus aureus [8],98%
same,inhibition of growth at 50 µM,Staphylococcus aureus [9],-18%
same,inhibition of growth at 50 µM,Escherichia coli [10],0%
same,inhibition of growth at 50 µM,Pseudomonas aeruginosa,10%
same,IC50,DNA gyrase subunit B [11],5.9 µM
same,IC50,DNA gyrase subunit B [12],0.37 µM
Cc1[nH]c(C(=O)Nc2ccc(C(=O)NCC(=O)O)cc2OC(C)C)c(Cl)c1Cl,MIC,Enterococcus faecalis [13],50 µM
same,IC50,[14],11 µM
Cc1[nH]c(C(=O)Nc2ccc(C(=O)N[C@@H](C)c3n[nH]c(=O)o3)cc2OC(C)C)c(Cl)c1Cl,Activity,Escherichia coli [15],inactive
same,Activity,Escherichia coli [16],inactive
same,inhibition of growth at 50 µM,Enterococcus faecalis [5],97%
same,Activity,Escherichia coli [17],inactive
same,inhibition of growth at 50 µM,Escherichia coli [6],0%
same,inhibition of growth at 50 µM,Escherichia coli [7],51%
same,Activity,Escherichia coli [18],inactive
same,Activity,Escherichia coli [19],inactive
same,MIC90,Enterococcus faecalis [20],1.56 µM
same,Activity,Escherichia coli [21],inactive
same,MIC90,Escherichia coli [22],13.8 µM
same,inhibition of growth at 50 µM,Staphylococcus aureus [9],100%
same,inhibition of growth at 50 µM,Escherichia coli [10],5%
same,Activity,Escherichia coli [23],inactive
same,Activity,Escherichia coli [24],inactive
same,Activity,Escherichia coli [25],inactive
same,MIC90,Escherichia coli [26],10.2 µM
same,IC50,HUVEC,40.7 µM
same,"viability at 72 h, 50 µM",[27],85%
same,IC50,[14],11 µM
same,Activity,Escherichia coli [28],inactive
same,IC50,[29],12 µM
same,inhibition of growth at 50 µM,Pseudomonas aeruginosa,-1%
same,Activity,Escherichia coli [30],inactive
same,Activity,Escherichia coli [31],inactive
same,MIC90,Staphylococcus aureus [32],4.17 µM
same,MIC90,Escherichia coli [33],4.6 µM
same,MIC90,Staphylococcus aureus [34],3.13 µM
